In ChEMBL document CHEMBL1142419, “Antimycobacterial activities of novel 2-(sub)-3-fluoro/nitro-5,12-dihydro-5-oxobenzothiazolo[3,2-a]quinoline-6-carboxylic acid” (Bioorg Med Chem, 2008):
≈ marks a conversion by molar mass, not a printed value.

Experiments:
[1] = test system: Mycobacterium tuberculosis; assay: Antimycobacterial activity against Mycobacterium tuberculosis H37Rv by agar dilution method; assay type: functional
Outline: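 MIC by agar dilution on Middlebrook 7H11 agar supplemented with OADC, following an NCCLS-like procedure, run in duplicate. The MDR-TB clinical isolate was resistant to isoniazid, rifampicin, ethambutol and ofloxacin.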

[2] = test system: Mycolicibacterium smegmatis; assay: Antimycobacterial activity against Mycobacterium smegmatis MC2 by agar dilution method; assay type: functional
Outline: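 Agar dilution on Middlebrook 7H11 agar supplemented with OADC, following an NCCLS-like procedure; MIC determined in duplicate against M. smegmatis ATCC 14468 (MC²).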

[3] = Inhibition of Mycobacterium smegmatis DNA gyrase supercoiling activity; set-up: species or system Mycolicibacterium smegmatis
[4] = test system: Vero; assay: Cytotoxicity against african green monkey Vero cells after 72 hrs by MTT assay; assay type: cell-based; conditions: Chlorocebus sabaeus
Outline: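 Vero mammalian cells were exposed to compounds for 72 h, with testing at 62.5 µg/ml. Viability was read as cellular conversion of MTT to formazan (non-radioactive cell proliferation kit), and IC50 was reported.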

[5] = test system: Mus musculus; assay: Phototoxicity in Swiss albino mouse assessed as ear thickness at 140 mg/kg, po after 24 hrs of irradiation; assay type: organism-based; set-up: dose 140 mg/kg, route oral; conditions: in vivo
Outline: (§1)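 Female Swiss albino mice (about 2 months, 20–25 g), fasted at least 18 h, received a single oral gavage of 140 mg/kg. Groups: six per group; lomefloxacin HCl 140 mg/kg; vehicle 0.5% aqueous sodium carboxymethylcellulose at 10 ml/kg. Mice were UV-irradiated for 4 h (about 18 J/cm²). Both ears were scored for erythema, edema and ear thickness (left/right averaged) pre-dose, at end of irradiation, and at about 24, 48, 72 and 96 h. Ear thickness change from baseline was tested by Student's t-tests.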

[6] = test system: Mus musculus; assay: Phototoxicity in Swiss albino mouse assessed as ear thickness at 140 mg/kg, po after 96 hrs of irradiation; assay type: organism-based; set-up: dose 140 mg/kg, route oral; conditions: in vivo; outline: as §1
[7] = test system: Mus musculus; assay: Phototoxicity in Swiss albino mouse assessed as ear thickness at 140 mg/kg, po after 48 hrs of irradiation; assay type: organism-based; set-up: dose 140 mg/kg, route oral; conditions: in vivo; outline: as §1
[8] = test system: Mus musculus; assay: (§2) Phototoxicity in Swiss albino mouse assessed as erythema incidence at 140 mg/kg, po after 48 hrs of irradiation; assay type: organism-based; set-up: dose 140 mg/kg, route oral; conditions: in vivo; outline: as §1
[9] = test system: Mus musculus; assay: Phototoxicity in Swiss albino mouse assessed as erythema incidence at 140 mg/kg, po after 96 hrs of irradiation; assay type: organism-based; set-up: dose 140 mg/kg, route oral; conditions: in vivo; outline: as §1
[10] = test system: Mus musculus; assay: Phototoxicity in Swiss albino mouse assessed as ear thickness at 140 mg/kg, po after 4 hrs of irradiation; assay type: organism-based; set-up: dose 140 mg/kg, route oral; conditions: in vivo; outline: as §1
[11] = test system: Mus musculus; assay: Phototoxicity in Swiss albino mouse assessed as erythema incidence at 140 mg/kg, po after 24 hrs of irradiation; assay type: organism-based; set-up: dose 140 mg/kg, route oral; conditions: in vivo; outline: as §1
[12] = test system: Mus musculus; assay: Phototoxicity in Swiss albino mouse assessed as ear thickness at 140 mg/kg, po after 72 hrs of irradiation; assay type: organism-based; set-up: dose 140 mg/kg, route oral; conditions: in vivo; outline: as §1
[13] = test system: Mus musculus; assay: as §2; assay type: organism-based; set-up: dose 140 mg/kg, route oral; conditions: in vivo; outline: as §1; remark: listed apart in the source
[14] = test system: Mus musculus; assay: Phototoxicity in Swiss albino mouse assessed as erythema incidence at 140 mg/kg, po after 4 hrs of irradiation; assay type: organism-based; set-up: dose 140 mg/kg, route oral; conditions: in vivo; outline: as §1

SMILES	MIC [1] [µM]	MIC [2] [µM]	IC50 [4] [µM]	also measured
O=C(O)c1c(=O)c2cc(F)c(N3CCC(n4c(=O)[nH]c5cc(Cl)ccc54)CC3)cc2n2c1sc1ccccc12	2.77 (≈ 1.56 µg/mL)	44.4 (≈ 25 µg/mL)		
O=C(O)c1c(=O)c2cc(F)c(N3CCC(N4CCCCC4)CC3)cc2n2c1sc1ccccc12	0.39 (≈ 0.187 µg/mL)	6.53 (≈ 3.13 µg/mL)	130	IC50 [3]: > 50 µg/mL
O=C(O)c1c(=O)c2cc(F)c(N3CCC4(CC3)OCCO4)cc2n2c1sc1ccccc12	0.86 (≈ 0.391 µg/mL)	6.89 (≈ 3.13 µg/mL)	> 138	Activity [5]: 0.31 mm; Activity [6]: 0.3 mm; Activity [7]: 0.3 mm; Activity [8]: Non-toxic; Activity [9]: Non-toxic; Activity [10]: 0.3 mm; Activity [11]: Non-toxic; Activity [12]: 0.28 mm; Activity [13]: Non-toxic; Activity [14]: Non-toxic
CC(C)(C)NC(=O)C1c2ccccc2CCN1c1cc2c(cc1F)c(=O)c(C(=O)O)c1sc3ccccc3n12 (stereo not drawn)	2.87 (≈ 1.56 µg/mL)	46 (≈ 25 µg/mL)	115	
O=C(O)c1c(=O)c2cc(F)c(N3CCN(C(=O)C4COc5ccccc5O4)CC3)cc2n2c1sc1ccccc12 (stereo not drawn)	1.39 (≈ 0.778 µg/mL)	2.79 (≈ 1.56 µg/mL)	112	IC50 [3]: > 50 µg/mL
CC(C)(C)OC(=O)NC1C2CN(c3cc4c(cc3F)c(=O)c(C(=O)O)c3sc5ccccc5n34)CC21 (stereo not drawn)	0.37 (≈ 0.189 µg/mL)	6.14 (≈ 3.13 µg/mL)	> 113	IC50 [3]: 50 µg/mL (≈ 98.1 µM)
O=C(O)c1c(=O)c2cc([N+](=O)[O-])c(N3CCN(C(c4ccccc4)c4ccc(Cl)cc4)CC3)cc2n2c1sc1ccccc12 (stereo not drawn)	5.01 (≈ 3.13 µg/mL)	40 (≈ 25 µg/mL)	50	
O=C(O)c1c(=O)c2cc([N+](=O)[O-])c(N3CCC(n4c(=O)[nH]c5cc(Cl)ccc54)CC3)cc2n2c1sc1ccccc12	5.31 (≈ 3.13 µg/mL)	84.8 (≈ 50 µg/mL)		
O=C(O)c1c(=O)c2cc([N+](=O)[O-])c(N3CCC4(CC3)OCCO4)cc2n2c1sc1ccccc12	1.62 (≈ 0.78 µg/mL)	104 (≈ 50 µg/mL)	130	
CN1CCN(c2cc3c(cc2F)c(=O)c(C(=O)O)c2sc4ccccc4n23)CC1c1ccccc1 (stereo not drawn)	12.8 (≈ 6.25 µg/mL)	103 (≈ 50 µg/mL)		
CC(C)(C)OC(=O)NC1C2CN(c3cc4c(cc3[N+](=O)[O-])c(=O)c(C(=O)O)c3sc5ccccc5n34)CC21 (stereo not drawn)	2.91 (≈ 1.56 µg/mL)	93.2 (≈ 50 µg/mL)	58.2	
O=C(O)c1c(=O)c2cc(F)c(N3CCN(Cc4ccc5c(c4)OCO5)CC3)cc2n2c1sc1ccccc12	1.47 (≈ 0.781 µg/mL)	5.89 (≈ 3.13 µg/mL)	> 118	
CC1CN(c2cc3c(cc2[N+](=O)[O-])c(=O)c(C(=O)O)c2sc4ccccc4n23)CC(C)O1 (stereo not drawn)	6.9 (≈ 3.13 µg/mL)	110 (≈ 50 µg/mL)		
O=C(O)c1c(=O)c2cc(F)c(N3CCN(C(c4ccccc4)c4ccc(Cl)cc4)CC3)cc2n2c1sc1ccccc12 (stereo not drawn)	2.61 (≈ 1.56 µg/mL)	10.4 (≈ 6.25 µg/mL)	104	
O=C(O)c1c(=O)c2cc([N+](=O)[O-])c(N3CCN(Cc4ccc5c(c4)OCO5)CC3)cc2n2c1sc1ccccc12	5.6 (≈ 3.13 µg/mL)	44.8 (≈ 25 µg/mL)	112	
CC(C)(C)NC(=O)C1c2ccccc2CCN1c1cc2c(cc1[N+](=O)[O-])c(=O)c(C(=O)O)c1sc3ccccc3n12 (stereo not drawn)	2.73 (≈ 1.56 µg/mL)	43.8 (≈ 25 µg/mL)		
O=C(O)c1c(=O)c2cc([N+](=O)[O-])c(N3CCC(O)(c4ccc(Cl)cc4)CC3)cc2n2c1sc1ccccc12	2.84 (≈ 1.56 µg/mL)	90.9 (≈ 50 µg/mL)	114	
O=C(O)c1c(=O)c2cc(F)c(N3CCSCC3)cc2n2c1sc1ccccc12	3.76 (≈ 1.56 µg/mL)	7.55 (≈ 3.13 µg/mL)		
Cc1onc(-c2c(F)cccc2F)c1C(=O)N1CCN(c2cc3c(cc2F)c(=O)c(C(=O)O)c2sc4ccccc4n23)CC1	2.52 (≈ 1.56 µg/mL)	40.4 (≈ 25 µg/mL)		
